# Legend:
# KB = assay: Cytotoxicity against human KB cells after 72 hrs by SRB assay; format: functional; conditions: read-out: ED50 (the source's name)
# Summary of the method: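 KB-3 cells grown in DMEM with 10% FBS at 37 °C and 5% CO₂ to 60–70% confluence, then used 1 day after a medium change. Samples were dissolved in DMSO and serially diluted in 10% aqueous DMSO. 5×10⁴ cells were exposed for 72 h at 37 °C, then TCA-fixed, stained with 0.4% SRB and read at 515 nm. Zero-day control was subtracted and values expressed relative to solvent control; ED50 by nonlinear regression.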
# Plasmodium falciparum [1] = assay: Antiplasmodial activity against chloroquine-sensitive Plasmodium falciparum D6 infected human erythrocytes as [3H]hypoxanthine uptake after 24 hrs; format: functional, organism-based
# Summary of the method: (§1)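 P. falciparum (D6, W2) cultured in type A+ human erythrocytes, RPMI-1640 with NaHCO3, HEPES and 10% heat-inactivated human plasma, 37 °C under 5% O2/5% CO2/90% N2. Infected red cells at 0.5-1.0% parasitemia, 1.0% hematocrit exposed to compound, duplicate seven-point series, 24 h; then 0.5 μCi [3H]hypoxanthine per well for 18 h more. Filter harvest, scintillation counting; IC50 by nonlinear regression versus zero-drug controls.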
# [2] = Selectivity index, ratio of ED50 for human KB cells to IC50 for […] Plasmodium falciparum D6; format: functional
# Plasmodium falciparum [3] = assay: Antiplasmodial activity against chloroquine-resistant Plasmodium falciparum W2 infected human erythrocytes as [3H]hypoxanthine uptake after 24 hrs; format: functional, organism-based; summary of the method: as §1
# [4] = Selectivity index, ratio of ED50 for human KB cells to IC50 for chloroquine-resistant Plasmodium falciparum W2; format: functional
Compound,EC50 (KB),IC50 (Plasmodium falciparum [1]),Selectivity Index [2],IC50 (Plasmodium falciparum [3]),Selectivity Index [4]
COc1cc2c3c4c1Oc1cc5c(cc1O4)[C@H](Cc1ccc(O)c(c1)Oc1ccc(cc1)C[C@@H]3NCC2)N(C)CC5,3800 nM,48 nM,79,281 nM,14
CN1CCc2cc3c4cc2[C@@H]1Cc1ccc(O)c(c1)Oc1ccc(cc1)C[C@H]1c2c(cc(O)c(c2O4)O3)CCN1C,4900 nM,90 nM,55,259 nM,19
COc1cc2c3c(c1O)Oc1cc4c(cc1O)CCN(C)[C@H]4Cc1ccc(O)c(c1)Oc1ccc(cc1)C[C@@H]2NCC3,17800 nM,883 nM,20,1590 nM,11
COc1ccc2cc1Oc1ccc(cc1)C[C@H]1c3cc(c(OC)cc3CCN1C)Oc1c(O)c(OC)cc3c1[C@@H](C2)NCC3,10400 nM,115 nM,92,210 nM,50
COc1ccc2cc1Oc1ccc(cc1)C[C@H]1c3cc(c(OC)cc3CCN1C)Oc1c(OC)c(OC)cc3c1[C@@H](C2)N(C)CC3,10600 nM,260 nM,40,88 nM,120
COc1ccc2cc1Oc1ccc(cc1)C[C@H]1c3c(cc(OC)c4c3Oc3cc5c(cc3O4)CCN=C5C2)CCN1C,5000 nM,554 nM,11,464 nM,11
COc1cc2c3cc1Oc1c(O)c(OC)cc4c1[C@H](Cc1ccc(O)c(c1)Oc1ccc(cc1)C[C@H]3N(C)CC2)N(C)CC4,17500 nM,134 nM,130,609 nM,29
COc1cc2c3cc1Oc1c(O)c(OC)cc4c1[C@H](Cc1ccc(O)c(c1)Oc1ccc(cc1)C[C@@H]3N(C)CC2)N(C)CC4,3700 nM,232 nM,16,623 nM,6
COc1ccc2cc1Oc1ccc(cc1)C[C@H]1c3cc(c(OC)cc3CCN1C)Oc1c(O)c(OC)cc3c1[C@@H](C2)N(C)CC3,10700 nM,199 nM,54,378 nM,28
COc1ccc2cc1Oc1ccc(cc1)C[C@H]1c3c(cc(OC)c(OC)c3Oc3c4c(cc(OC)c3OC)[C@H](C2)N(C)CC4)CCN1C,8400 nM,224 nM,37.7,110 nM,76.4
COc1ccc2cc1Oc1ccc(cc1)C[C@@H]1NCCc3cc(OC)c(cc31)Oc1c(O)c(OC)cc3c1[C@@H](C2)N(C)CC3,2700 nM,118 nM,23,218 nM,12
COc1cc2c3cc1Oc1c(O)c(OC)cc4c1[C@H](Cc1ccc(cc1)Oc1cc(ccc1O)C[C@H]3N(C)CC2)N(C)CC4,14800 nM,446 nM,33,1400 nM,11
COc1ccc2cc1Oc1ccc(cc1)C[C@@H]1c3cc(c(OC)cc3CCN1C)Oc1c(O)c(OC)cc3c1[C@@H](C2)N(C)CC3,16100 nM,86 nM,186,263 nM,61
COc1cc2c3cc1Oc1c(OC)c(OC)cc4c1[C@@H](Cc1ccc(O)c(c1)Oc1ccc(cc1)C[C@@H]3N(C)CC2)NCC4,7100 nM,47 nM,149,193 nM,36
COc1ccc2cc1Oc1ccc(cc1)C[C@H]1c3cc(c(OC)cc3CC[N+]1(C)[O-])Oc1c(OC)c(OC)cc3c1[C@H](C2)N(C)CC3 (stereo not given in full),> 31300 nM,1980 nM,>16,948 nM,>34
